Key:
[1] = target: glucocorticoid receptor (GR) (Homo sapiens, UniProt P04150); assay: Screening and target deconvolution experiments; assay type: binding
NMDAR = details: cited from earlier work
[^14C]- = assay type: in vivo, rat; details: for % of the total radioactivity exposure through 72 hours: plasma; for plasma exposure AUC 0–72h: [^14C]-(2R,6R)-HNK 10 mg/kg i.v.
Procedure, shortened: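 Male and female rats received a single bolus IV dose of 14C-labelled test compound (10 mg/kg). Blood and plasma radioactivity was followed from 15 min to 120 h in males and to 72 h in females. […] Whole-body autoradiograms were taken at 30 min and 4 h.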

mGluR2 = mGluR2 (Homo sapiens, UniProt Q14416); assay: [^3H]LY341495 competition binding, recombinant receptor membranes; details: membranes expressing human recombinant mGluR2
[2] = after i.p. injection of antidepressant-relevant doses in mice; cited from earlier work
mice [3] = assay: Conditioned place preference; assay type: in vivo, mouse; details: male mice
Procedure, shortened: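 Male C57BL/6J mice (20–25 g, n = 8/group) received saline or test compound (10, 30 or 65 mg/kg IP) before 15-min confinement to one side of a two-sided chamber (clear/white vs checkered/black). Vehicle was given before the opposite side on alternate days, counterbalanced across 6 conditioning days. A 20-min free-exploration pre-test came first, within 8 daily sessions. Infrared beams tracked time per side and distance travelled.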

[4] = system: >80 receptor and enzymatic binding sites; assay: Receptor and enzyme competitive screen; details: 100 nM
Procedure, shortened: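 In an outsourced panel, membranes from stable cell lines expressing each receptor or enzyme were incubated with the target's radioligand, with or without test compound at 100 nM or 10 μM. A reference compound ran concurrently, and a specific agonist or antagonist defined nonspecific binding. Bound ligand was collected by vacuum filtration through presoaked glass-fibre filters, washed with ice-cold buffer and counted by scintillation.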

mGluR2/3 = assay: mGluR functional assay; assay type: biochemical
rats [5] = details: i.v. doses up to 160 mg/kg; cited from earlier work
rats [6] = assay: [^18F]-FDG PET brain metabolic mapping; assay type: in vivo, rat; details: 10 mg/kg i.v. infusion in 40 min
Procedure, shortened: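 Rats were handling- and arena-habituated and fasted 16 h. Awake in an open field, they received a continuous IV infusion of buffered saline (n = 4) or test compound (10 mg/kg over 40 min, n = 5). Ten min after infusion start, [18F]-FDG (13 MBq) was given IP. Rats were anesthetized 30 min later and brains PET-scanned. SUVR images used whole brain as reference, analysed voxel-wise and by atlas-based ROIs.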

mGluR5 = mGluR5 (Homo sapiens, UniProt P41594); assay: mGluR functional assay; assay type: biochemical
mGluR5, sequence (P41594 21-1212): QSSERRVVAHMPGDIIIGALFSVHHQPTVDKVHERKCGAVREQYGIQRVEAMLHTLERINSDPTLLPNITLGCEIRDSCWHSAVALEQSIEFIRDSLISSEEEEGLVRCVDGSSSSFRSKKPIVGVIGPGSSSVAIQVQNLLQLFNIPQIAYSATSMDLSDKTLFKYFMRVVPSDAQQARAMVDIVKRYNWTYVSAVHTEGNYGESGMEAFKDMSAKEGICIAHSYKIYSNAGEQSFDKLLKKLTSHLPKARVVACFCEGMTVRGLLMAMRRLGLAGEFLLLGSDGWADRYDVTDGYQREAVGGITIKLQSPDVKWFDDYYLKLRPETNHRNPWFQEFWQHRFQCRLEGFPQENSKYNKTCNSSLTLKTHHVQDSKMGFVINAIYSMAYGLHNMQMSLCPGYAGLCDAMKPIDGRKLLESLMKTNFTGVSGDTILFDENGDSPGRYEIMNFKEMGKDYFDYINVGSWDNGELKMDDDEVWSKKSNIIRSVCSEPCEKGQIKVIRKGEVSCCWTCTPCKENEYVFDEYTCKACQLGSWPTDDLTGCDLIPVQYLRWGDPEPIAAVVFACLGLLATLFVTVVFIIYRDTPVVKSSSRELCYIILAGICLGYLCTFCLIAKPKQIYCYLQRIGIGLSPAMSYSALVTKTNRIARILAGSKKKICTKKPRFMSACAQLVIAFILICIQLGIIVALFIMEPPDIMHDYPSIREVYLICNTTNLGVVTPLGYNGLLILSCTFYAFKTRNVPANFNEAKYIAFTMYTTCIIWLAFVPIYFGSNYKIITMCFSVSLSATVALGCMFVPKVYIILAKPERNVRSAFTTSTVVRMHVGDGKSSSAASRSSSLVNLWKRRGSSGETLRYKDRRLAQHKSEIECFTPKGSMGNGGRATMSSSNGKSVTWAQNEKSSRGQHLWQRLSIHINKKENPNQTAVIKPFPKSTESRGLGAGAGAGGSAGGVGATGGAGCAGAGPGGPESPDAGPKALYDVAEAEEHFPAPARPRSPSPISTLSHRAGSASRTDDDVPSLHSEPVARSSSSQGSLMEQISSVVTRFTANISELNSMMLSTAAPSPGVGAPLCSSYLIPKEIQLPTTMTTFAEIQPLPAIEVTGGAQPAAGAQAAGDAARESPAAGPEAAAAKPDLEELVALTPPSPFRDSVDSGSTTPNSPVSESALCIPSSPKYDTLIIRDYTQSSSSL

opioid receptors = details: not tested experimentally; cited from earlier work
mGluR8 = mGluR8 (Homo sapiens, UniProt O00222); assay: mGluR functional assay; assay type: biochemical
mGluR8, sequence (O00222 34-908, species assumed): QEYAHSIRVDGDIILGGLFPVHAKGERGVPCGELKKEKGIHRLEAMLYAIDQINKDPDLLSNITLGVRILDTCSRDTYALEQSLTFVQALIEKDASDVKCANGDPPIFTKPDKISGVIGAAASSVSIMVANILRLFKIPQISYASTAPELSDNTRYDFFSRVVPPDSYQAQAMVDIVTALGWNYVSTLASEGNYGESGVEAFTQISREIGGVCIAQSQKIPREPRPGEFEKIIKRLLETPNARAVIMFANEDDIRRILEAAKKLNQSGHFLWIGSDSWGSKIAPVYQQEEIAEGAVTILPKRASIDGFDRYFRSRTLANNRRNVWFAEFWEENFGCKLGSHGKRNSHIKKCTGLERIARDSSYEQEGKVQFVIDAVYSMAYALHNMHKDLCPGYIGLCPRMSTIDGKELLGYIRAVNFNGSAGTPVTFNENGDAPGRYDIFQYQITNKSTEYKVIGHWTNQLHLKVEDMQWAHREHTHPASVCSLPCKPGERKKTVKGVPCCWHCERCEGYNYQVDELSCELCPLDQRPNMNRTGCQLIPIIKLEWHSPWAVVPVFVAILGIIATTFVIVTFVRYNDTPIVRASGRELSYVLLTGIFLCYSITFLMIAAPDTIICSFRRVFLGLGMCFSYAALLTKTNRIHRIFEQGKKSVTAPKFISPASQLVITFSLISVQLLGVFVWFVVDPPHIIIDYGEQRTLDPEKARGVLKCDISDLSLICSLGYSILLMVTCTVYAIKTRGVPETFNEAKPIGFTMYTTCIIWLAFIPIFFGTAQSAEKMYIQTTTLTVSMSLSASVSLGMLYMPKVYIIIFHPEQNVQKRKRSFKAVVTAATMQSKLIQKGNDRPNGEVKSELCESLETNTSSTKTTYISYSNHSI

mGluR4 = mGluR4 (Homo sapiens, UniProt Q14833); assay: mGluR functional assay; assay type: biochemical
mGluR1 = mGluR1 (Homo sapiens, UniProt Q13255); assay: mGluR functional assay; assay type: biochemical
mGluR1, sequence (Q13255 19-1194): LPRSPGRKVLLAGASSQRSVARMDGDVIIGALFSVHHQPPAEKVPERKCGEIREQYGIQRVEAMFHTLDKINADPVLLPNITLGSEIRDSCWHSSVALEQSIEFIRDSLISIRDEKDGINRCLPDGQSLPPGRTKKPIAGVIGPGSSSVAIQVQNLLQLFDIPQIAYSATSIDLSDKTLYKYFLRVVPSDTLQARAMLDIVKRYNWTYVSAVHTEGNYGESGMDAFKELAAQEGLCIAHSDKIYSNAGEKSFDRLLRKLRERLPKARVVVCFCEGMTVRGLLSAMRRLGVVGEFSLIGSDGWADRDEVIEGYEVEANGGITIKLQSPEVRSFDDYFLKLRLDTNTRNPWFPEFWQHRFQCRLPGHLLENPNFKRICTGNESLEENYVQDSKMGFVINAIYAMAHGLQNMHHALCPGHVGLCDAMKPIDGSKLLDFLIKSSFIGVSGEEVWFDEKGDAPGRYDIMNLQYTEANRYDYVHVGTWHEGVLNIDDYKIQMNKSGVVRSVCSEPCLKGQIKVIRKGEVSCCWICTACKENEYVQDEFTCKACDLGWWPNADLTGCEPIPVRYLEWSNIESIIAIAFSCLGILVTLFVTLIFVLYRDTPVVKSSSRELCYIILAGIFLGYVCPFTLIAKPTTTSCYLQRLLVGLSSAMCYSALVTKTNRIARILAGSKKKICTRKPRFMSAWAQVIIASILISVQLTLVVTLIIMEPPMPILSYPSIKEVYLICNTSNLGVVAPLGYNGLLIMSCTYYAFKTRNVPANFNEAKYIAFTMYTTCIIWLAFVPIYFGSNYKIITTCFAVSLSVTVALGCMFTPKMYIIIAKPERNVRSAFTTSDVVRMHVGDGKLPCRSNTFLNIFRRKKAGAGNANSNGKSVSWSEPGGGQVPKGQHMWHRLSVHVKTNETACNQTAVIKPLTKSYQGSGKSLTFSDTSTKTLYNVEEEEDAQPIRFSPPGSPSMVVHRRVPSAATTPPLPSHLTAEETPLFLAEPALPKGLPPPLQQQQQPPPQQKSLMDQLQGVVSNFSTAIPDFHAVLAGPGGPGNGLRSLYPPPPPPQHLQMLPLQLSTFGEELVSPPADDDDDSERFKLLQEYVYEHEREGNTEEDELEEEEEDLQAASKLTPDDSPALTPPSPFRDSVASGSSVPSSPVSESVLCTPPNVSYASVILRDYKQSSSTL

mice [7] = details: cited from earlier work
mu-opioid receptors, MOR = mu-opioid receptors, MOR (Rattus norvegicus, UniProt P33535); assay: [^3H]DAMGO competition binding, rat brain membranes
mu-opioid receptors, MOR, sequence (P33535 whole entry): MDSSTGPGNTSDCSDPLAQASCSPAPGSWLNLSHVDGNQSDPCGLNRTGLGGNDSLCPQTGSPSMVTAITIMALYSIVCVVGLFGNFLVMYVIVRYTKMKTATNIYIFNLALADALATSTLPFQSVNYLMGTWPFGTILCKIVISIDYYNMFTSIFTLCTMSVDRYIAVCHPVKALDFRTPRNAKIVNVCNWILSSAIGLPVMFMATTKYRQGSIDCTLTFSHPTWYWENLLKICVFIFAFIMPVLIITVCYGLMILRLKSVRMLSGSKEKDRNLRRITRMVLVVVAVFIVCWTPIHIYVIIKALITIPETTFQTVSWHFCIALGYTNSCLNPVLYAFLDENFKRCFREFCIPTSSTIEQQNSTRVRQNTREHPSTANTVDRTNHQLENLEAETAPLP

mGluR3 = mGluR3 (Homo sapiens, UniProt Q14832); assay: [^3H]LY341495 competition binding, recombinant receptor membranes; details: membranes expressing human recombinant mGluR3

glucocorticoid receptor (GR), sequence (P04150 whole entry): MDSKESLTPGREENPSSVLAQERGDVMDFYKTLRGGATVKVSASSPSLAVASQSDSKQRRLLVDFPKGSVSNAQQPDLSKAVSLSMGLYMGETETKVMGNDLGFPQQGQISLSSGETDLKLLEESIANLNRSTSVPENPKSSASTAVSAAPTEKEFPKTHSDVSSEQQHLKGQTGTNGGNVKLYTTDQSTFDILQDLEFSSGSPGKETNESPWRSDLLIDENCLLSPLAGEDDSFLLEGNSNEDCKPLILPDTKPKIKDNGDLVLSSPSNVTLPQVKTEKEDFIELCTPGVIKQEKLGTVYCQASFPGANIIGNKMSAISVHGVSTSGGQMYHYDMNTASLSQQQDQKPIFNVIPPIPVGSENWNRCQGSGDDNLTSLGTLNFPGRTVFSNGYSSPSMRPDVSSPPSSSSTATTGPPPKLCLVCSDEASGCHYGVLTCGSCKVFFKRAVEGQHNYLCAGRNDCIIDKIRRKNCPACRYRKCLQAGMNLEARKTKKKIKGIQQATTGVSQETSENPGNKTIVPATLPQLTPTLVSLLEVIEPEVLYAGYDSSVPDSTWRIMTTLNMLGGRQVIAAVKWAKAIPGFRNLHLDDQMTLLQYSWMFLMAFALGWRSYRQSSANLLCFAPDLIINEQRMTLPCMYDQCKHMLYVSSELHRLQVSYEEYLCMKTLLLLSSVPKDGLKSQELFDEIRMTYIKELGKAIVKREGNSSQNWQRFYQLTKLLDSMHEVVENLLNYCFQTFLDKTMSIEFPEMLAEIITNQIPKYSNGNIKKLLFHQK

For N[C@@]1(c2ccccc2Cl)CCC[C@@H](O)C1=O [(2R,6R)-HNK, (2R,6R)-hydroxynorketamine], the “interaction with GR” value [1] is listed as “failed to interact”, the “effect on NMDAR function” value (NMDAR; 10 μM, cultured hippocampal neurons) is listed as “no effect” and the “reduction in synaptic NMDAR currents” value (NMDAR; 50 μM) is listed as ~ 40%. For the same molecule, the “% of the total radioactivity exposure through 72 hours” value ([^14C]-; female rats) was 26.7%, the “plasma exposure AUC 0–72h” value ([^14C]-; female rats) was 7090 ng eq·h/g and the “% of the total radioactivity exposure through 72 hours” value ([^14C]-; male rats) was 21.6%. The “plasma exposure AUC 0–72h” value ([^14C]-; male rats) was 5330 ng eq·h/g, the “displacement of [^3H]LY341475” value (mGluR2) was “failed to displace” and the “maximum extracellular concentration in the hippocampus” value [2] was ~ 8 μM. The “locomotor activity, repeated administration” value (mice [3]; 10, 30, 65 mg/kg IP, CPP conditioning sessions) was “did not produce any changes in locomotor activity”, the conditioned place preference (mice [3]; repeated 10, 30, 65 mg/kg IP) was “did not induce CPP” and the locomotor sensitization (mice [3]; repeated administration) was “did not induce sensitization”. For the same molecule, the “hits in competitive screen” value [4] was “No hits”, the “functional responses at mGluR2/3” value (mGluR2/3) was “did not affect” and the NMDAR-associated neurotoxicity (rats [5]) was “does not produce NMDAR-associated neurotoxicity”. For the same molecule, the “metabolic activity in the PFC” value (rats [6]) was “did not see any metabolic activity”, the “regional metabolic connectivity profile” value (rats [6]) was “closely resembled the saline condition” and the “brain metabolic activity ([^18F]-FDG uptake), voxel-wise analysis” value (rats [6]; insula, nucleus accumbens, globus pallidus, thalamus, cortices, cerebellum) was “mild but significant increase”. For the same molecule, the “FDG uptake in the nucleus accumbens, ROI-based” value (rats [6]; vs saline) was ~ 10 % increase, the “effect in functional assay at mGluR5” value (mGluR5) was “no effects” and the “affinity for opioid receptors by computational modeling” value (opioid receptors) was “high (i.e. in the nanomolar range) affinity”. The “effect in functional assay at mGluR8” value (mGluR8) was “no effects”, the “effect in functional assay at mGluR4” value (mGluR4) was “no effects” and the “effect in functional assay at mGluR1” value (mGluR1) was “no effects”. For the same molecule, the “pain reduction after naloxone pretreatment” value (mice [7]) was “not blocked by naloxone pretreatment”, the “binding to opioid receptors (MOR)” value (mu-opioid receptors, MOR; concentrations up to 100 μM) was “does not bind” and the “MOR binding, displacement of [^3H]DAMGO” value (mu-opioid receptors, MOR; rat brain membranes) was “failed to displace”. For the same molecule, the “displacement of [^3H]LY341475” value (mGluR3) was “failed to displace”.

From paper PMC10013843 (Molecular psychiatry, 2022)
